Source: paper PMC6598219 (Saudi Pharmaceutical Journal : SPJ, 2019)
≈ marks a conversion by molar mass, not a printed value.

What was measured:
[1] = ABTS radical cation scavenging activity
Summary of the method: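 ABTS radical cation formed by mixing aqueous 7 mmol/L ABTS and 2.45 mmol/L potassium persulfate 1:1 and keeping in the dark 6 h at room temperature. The radical was diluted in ethanol and equilibrated at 30 °C. Test compound aliquots at 20, 40, 60, 80 and 100 µg/mL were added, incubated 30 °C for 20 min, and read at 734 nm with BHA as reference. Scavenging % = (Ac − Aa)/Ac × 100. Results given as mean ± SD.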

[2] = DPPH free radical scavenging activity
Summary of the method: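 Test compound aliquots at 20, 40, 60, 80 and 100 µg/mL were added to 0.004% DPPH solution, and absorbance was read at 520 nm after 30 min. BHA served as reference and methanol as control. Inhibition % = (Ao − At)/Ao × 100, with Ao the control absorbance. Results given as mean ± SD.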

## COc1ccc(O)c(C(C)(C)C)c1 [BHA, butylated hydroxyanisole]
[1]; at 100 µg/mL concentration
  ABTS scavenging property (%): 98.20 ± 4.60%
[1]; mean of three replicates
  IC50, ABTS radical scavenging: 28.70 ± 5.20 µg/mL (≈ 159 µM)
[2]; at 100 µg/mL
  DPPH free radical scavenging property (%): 93.4 ± 1.6%
[2]; mean of three replicates
  IC50, DPPH free radical scavenging: 34.50 ± 6.20 µg/mL (≈ 191 µM)
